Activity calls are given as the source filed them. No cut-off for these calls is given here.

Test [1] has as its system HCT-116. The test can be described thus: Cytotoxicity against human HCT116 cells by MTT assay. The format is functional, cell-based. Summed up: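 HCT116 cells were cultured in McCoy's 5A with 10% FBS and exposed to a range of compound concentrations. MTT was added for 4 h, the solution removed and DMSO added. OD was read at 570 nm, and inhibition calculated as [1 − (OD_test − OD_blank)/(OD_control − OD_blank)] × 100%.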
Background: Tetrazolium dyes change colour on reduction, which living cells bring about.

Test [2] deals with T1, Keap1/Nrf2 (Homo sapiens) (UniProt Q16236+Q14145). The test can be described thus: Induction of Nrf2/Keap1 in human HCT116 cells assessed as induction of ARE activity at 20 uM after 12 hrs by luciferase reporter gene assay relative to control. The conditions noted are these: HCT-116. Format: cell-based.
T1 sequence (Q14145 whole entry, looked up, one chain of several): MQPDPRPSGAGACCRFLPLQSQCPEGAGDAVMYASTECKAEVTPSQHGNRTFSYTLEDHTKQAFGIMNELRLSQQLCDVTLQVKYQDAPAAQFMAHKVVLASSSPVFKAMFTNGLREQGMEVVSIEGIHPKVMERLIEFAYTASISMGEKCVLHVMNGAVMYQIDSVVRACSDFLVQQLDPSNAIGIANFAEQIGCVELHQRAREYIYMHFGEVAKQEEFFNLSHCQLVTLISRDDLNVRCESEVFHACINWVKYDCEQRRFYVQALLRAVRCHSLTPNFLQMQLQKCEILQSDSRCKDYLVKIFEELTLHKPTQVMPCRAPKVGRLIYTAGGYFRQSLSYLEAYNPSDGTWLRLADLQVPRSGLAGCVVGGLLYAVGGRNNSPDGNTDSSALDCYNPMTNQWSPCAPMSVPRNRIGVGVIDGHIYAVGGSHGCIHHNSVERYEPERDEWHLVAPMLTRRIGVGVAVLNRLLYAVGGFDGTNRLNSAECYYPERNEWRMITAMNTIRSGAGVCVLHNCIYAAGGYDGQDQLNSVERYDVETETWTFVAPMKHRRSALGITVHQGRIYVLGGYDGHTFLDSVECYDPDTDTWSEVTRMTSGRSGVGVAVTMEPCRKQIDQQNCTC
In test [3] the target is T1, Keap1/Nrf2 (Homo sapiens). The test can be described thus: Induction of Nrf2/Keap1 in human HepG2-ARE-C8 cells assessed as induction of ARE activity at 50 uM after 12 hrs by luciferase reporter gene assay relative to control.
The test system of test [4] is HCT-116. The test can be described thus: Induction of NQO-1 expression in human HCT116 cells at 20 uM up to 24 hrs by Western blot analysis in presence of MEK1/2 inhibitor PD98059. The format is functional, cell-based. In general terms: Immunoblotting shows a protein as a band on a membrane.
Test [5] concerns HCT-116. The test can be described thus: Induction of Nrf2 expression in human HCT116 cells at 20 uM up to 24 hrs by Western blot analysis in presence of MEK1/2 inhibitor PD98059. The format is functional, cell-based.
Test [6] has as its system HCT-116. The experiment in a line: Induction of HO-1 expression in human HCT116 cells at 20 uM up to 24 hrs by Western blot analysis in presence of MEK1/2 inhibitor PD98059. Format: functional, cell-based.
The target of test [7] is T2, Nuclear factor erythroid 2-related factor 2 (Homo sapiens) (UniProt Q16236).
T2 sequence (whole entry): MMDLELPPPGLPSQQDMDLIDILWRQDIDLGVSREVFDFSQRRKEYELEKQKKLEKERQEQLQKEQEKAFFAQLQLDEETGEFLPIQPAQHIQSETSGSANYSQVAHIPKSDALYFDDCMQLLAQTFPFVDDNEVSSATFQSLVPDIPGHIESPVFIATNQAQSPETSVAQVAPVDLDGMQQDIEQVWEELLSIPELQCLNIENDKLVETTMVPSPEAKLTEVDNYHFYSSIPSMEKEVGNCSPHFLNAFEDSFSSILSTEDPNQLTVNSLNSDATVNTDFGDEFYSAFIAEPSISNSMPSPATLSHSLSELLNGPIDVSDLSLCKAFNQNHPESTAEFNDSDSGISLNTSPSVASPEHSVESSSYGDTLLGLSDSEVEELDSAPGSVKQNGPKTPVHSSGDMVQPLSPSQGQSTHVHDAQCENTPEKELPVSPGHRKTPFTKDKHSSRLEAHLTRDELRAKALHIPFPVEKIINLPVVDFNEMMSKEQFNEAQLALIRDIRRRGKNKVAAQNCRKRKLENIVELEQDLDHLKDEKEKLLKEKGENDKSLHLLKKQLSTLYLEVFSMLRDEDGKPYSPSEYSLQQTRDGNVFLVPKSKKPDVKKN
The experiment in a line: Activation of NRF2 in human HCT116 cells assessed as ERK1/2 phosphorylation at 20 uM after 30 mins to 1 hr by Western blot analysis in presence of MEK1/2 inhibitor PD98059. The format is cell-based. The conditions noted are these: HCT-116.

For test [8], the target named is T2, Nuclear factor erythroid 2-related factor 2 (Homo sapiens). The experiment in a line: Activation of NRF2 in human HCT116 cells assessed as expression of ERK1/2 at 20 uM up to 24 hrs by Western blot analysis. Format: cell-based. The conditions noted are these: HCT-116.
The target is the same in test [9]. The test can be described thus: Activation of NRF2 in human HCT116 cells assessed as ERK1/2 phosphorylation at 20 uM after 30 mins to 1 hr by Western blot analysis. Format: cell-based. The settings on record: HCT-116.
The target in test [10] is T1, Keap1/Nrf2 (Homo sapiens). The experiment in a line: Induction of Nrf2/Keap1 in human HCT116 cells assessed as induction of ARE activity at 20 uM after 12 hrs by luciferase reporter gene assay in presence of MEK1/2 inhibitor PD98059. The conditions noted are these: HCT-116. The format is cell-based.
Test [11] concerns HCT-116. The experiment in a line: Induction of nuclear translocation of Nrf2 in human HCT116 cells at 20 uM after 1 hr by Western blot analysis. Format: functional, cell-based.
Test [12] deals with HCT-116. The test can be described thus: Induction of nuclear translocation of Nrf2 in human HCT116 cells at 20 uM after 24 hrs by Western blot analysis. Format: functional, cell-based.
Test [13] has as its system HCT-116. The test can be described thus: Induction of Nrf2 expression in human HCT116 cells at 20 uM after 2 hrs by Western blot analysis. The format is functional, cell-based.
Test [14] has as its system HCT-116. The test can be described thus: Induction of NQO-1 expression in human HCT116 cells at 20 uM after 24 hrs by Western blot analysis. Format: functional, cell-based.
The subject of test [15] is HCT-116. The experiment in a line: Induction of HO-1 expression in human HCT116 cells at 20 uM after 8 hrs by Western blot analysis. The format is functional, cell-based.
The target of test [16] is T1, Keap1/Nrf2 (Homo sapiens). The test can be described thus: Induction of Nrf2/Keap1 in human HCT116 cells assessed as induction of ARE activity after 12 hrs by luciferase reporter gene assay. The settings on record: HCT-116. The format is cell-based. In general terms: Reporter assays use an easily measured gene product as a stand-in for the process of interest.
Test [17] deals with HCT-116. The experiment in a line: Induction of nuclear translocation of Nrf2 in human HCT116 cells at 20 uM after 1 to 2 hrs by immunofluorescence staining in presence of MEK1/2 inhibitor PD98059.
In test [18] the target is T1, Keap1/Nrf2 (Homo sapiens). The test can be described thus: Induction of Nrf2/Keap1 in human HCT116 cells assessed as induction of ARE activity at 80 uM after 12 hrs by luciferase reporter gene assay relative to control. The format is cell-based. The conditions noted are these: HCT-116.

As a reminder, the IC50 is the point on the concentration scale where inhibition reaches its midpoint. Higher therefore signals lower potency. Consider `Cc1cc(O)c(C(=O)/C=C/c2ccc(Cl)cc2Cl)c(=O)o1`, for which inhibition with HCT-116 [1] was half-maximal at 88.7 µM (IC50). In addition, the results for the fold change (FC) in test [2] and in test [3] were 5.49 and 3.27, respectively.

In the test with HCT-116 [1], `Cc1cc(O)c(C(=O)/C=C/c2ccc3ccccc3c2)c(=O)o1` displayed an IC50 of more than 100 µM. For the same compound, the fold change (FC) in [2] is 1.37; in test [3], 2.17.

`Cc1cc(O)c(C(=O)/C=C/c2ccc(F)cc2F)c(=O)o1` had an IC50 with HCT-116 [1] of 80.3 µM. Besides, the figures for the fold change (FC) in test [2] and in test [3] were 6.93 and 6.98, respectively.

In turn, `Cc1cc(O)c(C(=O)/C=C/c2ccccc2[N+](=O)[O-])c(=O)o1` showed a concentration for half-maximal inhibition (IC50) in the test on HCT-116 [1] of more than 100 µM. Further, the fold change (FC) in [2] stood at 2.74; in test [3] it was 0.65.

Take `COc1ccc(/C=C/C(=O)c2c(O)cc(C)oc2=O)c(OC)c1`: in the test on HCT-116 [1], the IC50 was more than 100 µM. Moreover, the fold change (FC) came to 8.21 in test [2] and 6.81 in [3].

In the test on HCT-116 [1], `Cc1cc(O)c(C(=O)/C=C/c2ccc([N+](=O)[O-])cc2)c(=O)o1` returned an IC50 of 65 µM. For the same compound, the fold change (FC) came out at 4.77 in test [2] and 2.48 in test [3].

In the test with HCT-116 [1], `Cc1cc(O)c(C(=O)/C=C/c2ccco2)c(=O)o1` came in with an IC50 of more than 100 µM. Also, the values for the fold change (FC) in test [2] and in test [3] were 3.8 and 5.48, respectively.

As for `Cc1cc(O)c(C(=O)/C=C/c2ccc(Cl)c(Cl)c2)c(=O)o1`, in the test with HCT-116 [1], the 50% inhibitory concentration (IC50) is more than 100 µM. For the same compound, the fold change (FC) in test [2] was found to be 8; in [3], 1.2.

Regarding `Cc1cc(O)c(C(=O)/C=C/c2cccc(F)c2)c(=O)o1`, in the test with HCT-116 [1], the IC50 amounted to 81.2 µM. Besides, the fold change (FC) in test [2] turned out to be 7.04; in [3] it was 3.46.

In turn, `Cc1cc(O)c(C(=O)/C=C/c2ccc(N(C)C)cc2)c(=O)o1` had an IC50 with HCT-116 [1] of more than 100 µM. In addition, the fold change (FC) stood at 4.55 in [2] and 8.09 in [3].

In turn, `Cc1cc(O)c(C(=O)/C=C/c2ccccc2Cl)c(=O)o1` yielded an IC50 with HCT-116 [1] of more than 100 µM. The fold change (FC) in test [2] came out at 5.08; in test [3] it was 0.95.

Take `Cc1cc(O)c(C(=O)/C=C/c2ccc(Cl)cc2)c(=O)o1`: in the test on HCT-116 [1], the concentration for half-maximal inhibition (IC50) was determined as 87.4 µM. Also, the fold change (FC) was determined as 6.97 in test [2] and 6.28 in [3].

Regarding `Cc1cc(O)c(C(=O)/C=C/c2ccc(C#N)cc2)c(=O)o1`, 66 µM corresponded to half-maximal inhibition in the test on HCT-116 [1] (IC50). Also, the fold change (FC) in test [2] was determined as 3.68; in test [3], 2.07.

Compound `Cc1cc(O)c(C(=O)/C=C/c2ccc(F)c(F)c2)c(=O)o1` gave a half-inhibitory concentration (IC50) with HCT-116 [1] of 74.9 µM. Moreover, the fold change (FC) in test [2] worked out at 9.65; in [3], 3.68.

Compound `COc1ccccc1/C=C/C(=O)c1c(O)cc(C)oc1=O` showed a half-inhibitory concentration (IC50) in the test on HCT-116 [1] of more than 100 µM. In addition, the figures for the fold change (FC) in test [2] and in test [3] were 5.86 and 2.08, respectively.

In turn, `Cc1cc(O)c(C(=O)/C=C/c2ccccc2)c(=O)o1` returned an IC50 in the test on HCT-116 [1] of more than 100 µM. Besides, the results for the fold change (FC) in test [2] and in [3] were 4.21 and 6.84, respectively.

In the case of `Cc1cc(O)c(C(=O)/C=C/c2ccccc2F)c(=O)o1`, the result (in the test on HCT-116 [4]; in the test with HCT-116 [5]; in the test with HCT-116 [6]; in test [7]; in [8]; in test [10]) was inactive. The outcome in the test on HCT-116 [12] and in the test with HCT-116 [17] was inactive. Moreover, the result (in test [9]; with HCT-116 [11]; in the test with HCT-116 [13]; in the test with HCT-116 [14]; with HCT-116 [15]) was Active. In addition, the IC50 in the test on HCT-116 [1] is more than 100 µM. Further, in test [16], the Activity result is “Dose-dependent effect”. The results for the fold change (FC) in test [2] and in [3] were 7.08 and 3.04, respectively.

Turning to `COc1cc(/C=C/C(=O)c2c(O)cc(C)oc2=O)cc(OC)c1OC`, the IC50 in the test with HCT-116 [1] is more than 100 µM. Moreover, the figures for the fold change (FC) in test [2] and in test [3] were 8.58 and 5.25, respectively.

`Cc1cc(O)c(C(=O)/C=C/c2ccc[nH]2)c(=O)o1`: the IC50 in the test with HCT-116 [1] is more than 100 µM. The fold change (FC) in test [2] is 1.66; in [3] it was 3.58.

Consider `Cc1cc(O)c(C(=O)/C=C/c2cccs2)c(=O)o1`, for which the IC50 in the test with HCT-116 [1] was more than 100 µM. Further, the fold change (FC) in test [2] worked out at 4.53; in test [3], 5.96.

`COc1ccc(/C=C/C(=O)c2c(O)cc(C)oc2=O)cc1`: in the test with HCT-116 [1], the IC50 is more than 100 µM. Besides, the fold change (FC) amounted to 6.48 in [2] and 7.37 in test [3].

Turning to `Cc1cc(O)c(C(=O)/C=C/c2ccc(-c3ccccc3)cc2)c(=O)o1`, in the test with HCT-116 [1], the IC50 was more than 100 µM. Further, the fold change (FC) in test [2] was 5.67; in test [3], 3.6.

For the compound `Cc1cc(O)c(C(=O)/C=C/c2cccc(Cl)c2)c(=O)o1`, it took 66.3 µM to reach half-maximal inhibition in the test with HCT-116 [1] (IC50). Besides, the fold change (FC) in test [2] came to 6.46; in test [3], 4.51.

On to `CCOc1ccc(/C=C/C(=O)c2c(O)cc(C)oc2=O)cc1`, for which the IC50 with HCT-116 [1] was more than 100 µM. In addition, the fold change (FC) was 4.66 in [2] and 5.5 in test [3].

As to `Cc1cc(O)c(C(=O)/C=C/c2ccccc2C(F)(F)F)c(=O)o1`, the half-maximal inhibitory concentration (IC50) in the test with HCT-116 [1] is more than 100 µM. Besides, the fold change (FC) in test [2] is 4.27; in test [3], 2.55.

Take `CC(C)(C)c1cc(O)ccc1O` [E319]: the IC50 in the test on HCT-116 [1] was more than 100 µM. The fold change (FC) in [18] was found to be 5.08.

Regarding `Cc1cc(O)c(C(=O)/C=C/c2ccc(F)cc2)c(=O)o1`, the IC50 with HCT-116 [1] is more than 100 µM. Besides, the fold change (FC) came out at 6.33 in [2] and 5.79 in test [3].

Source of the values: ChEMBL document CHEMBL2406970, “Synthesis and bioevaluation of a series of α-pyrone derivatives as potent activators of Nrf2/ARE pathway (part I)” (Eur J Med Chem, 2013).
